Results on 6 compounds are retold here after ChEMBL document CHEMBL4017482, “4-Connected azabicyclo[5.3.0]decane Smac mimetics-Zn2+ chelators as dual action antitumoral agents” (Bioorg Med Chem Lett, 2017).

The source made the active and inactive calls. The calls are words filed in the database; no cut-off is given here.

Assay [1] deals with MDA-MB-231. Nature of the assay: Induction of apoptosis in smac mimetic-sensitive human MDA-MB-231 cells assessed as increase in cleaved casapse-3 at 5 uM measured after 24 hrs by Western blot analysis. The format is functional, cell-based. Background: Immunoblotting shows a protein as a band on a membrane.
Assay [2] is described as follows: Metal chelating activity of compound assessed as 1:1 stoichiometry for compound-Zn2+ complex at 50 uM measured after 15 mins by spectrofluorimetric method. The format is functional. Put shortly: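 Compounds were titrated with Zn2+, and chelation was followed by fluorescence spectroscopy.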
For assay [3], the system named is MDA-MB-231. Nature of the assay: Induction of apoptosis in smac mimetic-sensitive human MDA-MB-231 cells assessed as increase in cleaved PARP level at 5 uM measured after 24 hrs by Western blot analysis. The class given is functional, cell-based.
Assay [4] concerns the target E3 ubiquitin-protein ligase XIAP (Homo sapiens) (UniProt P98170). Briefly: Induction of XIAP degradation in smac mimetic-sensitive human MDA-MB-231 cells at 5 uM measured after 24 hrs by Western blot analysis.
Assay [5] has as its system MDA-MB-453. Briefly: Induction of apoptosis in smac mimetic-resistant human MDA-MB-453 cells assessed as increase in cleaved casapse-3 at 5 uM measured after 24 hrs by Western blot analysis. The class given is functional, cell-based.
In assay [6] the test system is MDA-MB-453. Briefly: Induction of apoptosis in smac mimetic-resistant human MDA-MB-453 cells assessed as increase in cleaved PARP level at 5 uM measured after 24 hrs by Western blot analysis. The format is functional, cell-based.
For assay [7], the system named is MDA-MB-231. Briefly: Cytotoxicity against human smac mimetic-sensitive human MDA-MB-231 cells after 24 hrs by CellTiter-Glo assay. To be noted: MDA-MB-231, 24 h. Background: Cellular ATP, detected with luciferase, serves as a proxy for viable cell number.
Assay [8] concerns MDA-MB-453. Nature of the assay: Cytotoxicity against human smac mimetic-sensitive human MDA-MB-453 cells after 24 hrs by CellTiter-Glo assay. To be noted: MDA-MB-453, 24 h.
Assay [9] addresses E3 ubiquitin-protein ligase XIAP (Homo sapiens) (UniProt P98170). Nature of the assay: Induction of XIAP degradation in smac mimetic-resistant human MDA-MB-453 cells at 5 uM measured after 24 hrs by Western blot analysis.

Chain of E3 ubiquitin-protein ligase XIAP (Homo sapiens) (P98170 whole entry): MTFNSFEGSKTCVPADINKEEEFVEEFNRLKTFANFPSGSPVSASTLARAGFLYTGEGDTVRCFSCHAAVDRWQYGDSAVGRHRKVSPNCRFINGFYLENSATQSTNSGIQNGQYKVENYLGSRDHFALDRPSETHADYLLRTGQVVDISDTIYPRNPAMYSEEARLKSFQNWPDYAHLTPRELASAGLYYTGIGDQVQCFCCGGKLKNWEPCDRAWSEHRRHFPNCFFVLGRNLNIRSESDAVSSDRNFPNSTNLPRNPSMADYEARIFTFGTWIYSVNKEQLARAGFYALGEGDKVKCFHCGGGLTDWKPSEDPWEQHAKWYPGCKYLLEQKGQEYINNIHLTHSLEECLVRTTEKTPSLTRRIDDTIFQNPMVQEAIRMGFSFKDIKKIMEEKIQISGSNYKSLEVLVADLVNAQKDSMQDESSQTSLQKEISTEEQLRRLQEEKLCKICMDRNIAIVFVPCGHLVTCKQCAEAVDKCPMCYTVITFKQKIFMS

As to `CC[C@H](NC)C(=O)N[C@@H]1C(=O)N2[C@@H](CC[C@@H]1CNC(=O)CCNC(=O)CN(Cc1ccccn1)Cc1ccccn1)CC[C@H]2C(=O)NC(c1ccccc1)c1ccccc1`, the result in [1], in assay [3], in [4], in [5] and in [6] was inactive. Also, the outcome in assay [2] was Active. The IC50 in assay [7] and in assay [8] was > 25 µM in each case.
As to `CC[C@H](NC)C(=O)N[C@@H]1C(=O)N2[C@@H](CC[C@@H]1CNC(=O)COCCOCCNC(=O)CN(Cc1ccccn1)Cc1ccccn1)CC[C@H]2C(=O)NC(c1ccccc1)c1ccccc1`, the outcome in assay [1], in assay [3], in assay [4], in assay [5] and in [6] was inactive. Besides, the result in assay [2] and in assay [9] was Active. The IC50 in assay [7] and in assay [8] was > 25 µM in each case.
Take `CC[C@H](NC)C(=O)N[C@@H]1C(=O)N2[C@@H](CC[C@@H]1CNC(=O)c1ccccc1)CC[C@H]2C(=O)NC(c1ccccc1)c1ccccc1`: the outcome in [1] and in assay [3] was Active. In addition, the outcome in assay [4] and in assay [9] was inactive. For the same compound, the results for the IC50 in [7] and in assay [8] were 4.1 µM and > 25 µM, respectively.
For `CC[C@H](NC)C(=O)N[C@@H]1C(=O)N2[C@@H](CC[C@@H]1CNC(=O)CCCCCCCCCCNC(=O)CN(Cc1ccccn1)Cc1ccccn1)CC[C@H]2C(=O)NC(c1ccccc1)c1ccccc1`, the result in assay [1], in assay [2], in [3] and in assay [4] was Active. Also, the result in assay [9], in [5] and in assay [6] was inactive. For the same compound, the IC50 (in general, the concentration needed to halve the response being measured) in assay [7] is 0.97 µM; in assay [8], > 25 µM.
Take `CC[C@H](NC)C(=O)N[C@@H]1C(=O)N2[C@@H](CC[C@@H]1CNC(=O)c1ccccc1)CC[C@H]2C(=O)N[C@H](C(=O)NCCN(Cc1ccccn1)Cc1ccccn1)c1ccccc1`: the outcome in assay [4] and in [9] was inactive.
Turning to `CC[C@H](NC)C(=O)N[C@@H]1C(=O)N2[C@@H](CC[C@@H]1CNC(=O)CN(Cc1ccccn1)Cc1ccccn1)CC[C@H]2C(=O)NC(c1ccccc1)c1ccccc1`, the outcome in assay [1], in [2] and in assay [3] was Active. Besides, the result in assay [4], in assay [5] and in assay [6] was inactive. Besides, the values for the IC50 in [7] and in assay [8] were 6.5 µM and > 25 µM, respectively.
